{"data": "Measured values of several laboratories", "ahcY": "ahcY (Saccharolobus solfataricus, UniProt P50252)", "MAOA": "Amine oxidase [flavin-containing] A (MAOA, Homo sapiens, UniProt P21397)", "CTSS": "Cathepsin S (CTSS, Homo sapiens, UniProt P25774)", "note": "Each line is one published result; the experiments were not run side by side."}
{"SMILES": "NC(=O)c1cccc(C#CCN(CC[C@H](N)C(=O)O)C[C@H]2O[C@@H](n3cnc4c(N)ncnc43)[C@H](O)[C@@H]2O)c1", "target": "ahcY", "test": "enzyme activity, inhibitor", "endpoint": "IC50", "result": "8.5 µM"}
{"SMILES": "C#CCN(C)CCCCCOCc1ccc(CN(C)c2c3c(nc4ccc(C)cc24)CCCC3)cc1", "target": "MAOA", "test": "enzyme activity, inhibitor, fluorescence", "endpoint": "IC50", "result": "0.53 µM"}
{"SMILES": "CNC(=O)c1ccc(-c2cnn3ccc(C(=O)N(C)c4ccc(Cl)c(C(=O)O)c4)cc23)cc1", "target": "Alpha-1A adrenergic receptor (ADRA1A, Homo sapiens, UniProt P35348)", "test": "cell-free assay", "endpoint": "IC50", "result": "> 30 µM"}
{"SMILES": "C#CCN(C)CCCCCCOc1cccc(CN(C)c2c3c(nc4ccc(F)cc24)CCCC3)c1", "target": "MAOA", "test": "enzyme activity, inhibitor, fluorescence", "endpoint": "IC50", "result": "50.7 µM"}
{"SMILES": "CN(C)c1cccc2c(S(=O)(=O)NCCCCCCCCCCC(=O)O)cccc12", "target": "Fatty acid-binding protein, liver (FABP1, Homo sapiens, UniProt P07148)", "test": "binding, fluorescence", "endpoint": "Kd", "result": "0.2 µM"}
{"SMILES": "C#CCN(C)CCCCCCCOc1cccc(CN(C)c2c3c(nc4ccccc24)CCCC3)c1", "target": "MAOA", "test": "enzyme activity, inhibitor, fluorescence", "endpoint": "IC50", "result": "7.68 µM"}
{"SMILES": "Cn1nccc1[C@]1(CNC(=O)c2ccc(F)c(F)c2-c2ccc(C(F)(F)F)cc2)NC(=O)NC1=O", "target": "CTSS", "test": "enzyme activity, inhibitor", "endpoint": "IC50", "result": "> 100 µM"}
{"SMILES": "CC(C)C[C@H](NC(=O)[C@H]1O[C@@H]1C(=O)O)C(=O)NCCCCN=C(N)N", "target": "CTSS", "test": "enzyme activity, inhibitor", "endpoint": "IC50", "result": "0.00073 µM"}
{"SMILES": "CNC(=O)c1ccc(-c2cnn3ccc(C(=O)N(C)c4ccc(Cl)c(C(=O)OC)c4)cc23)cc1", "target": "MAOA", "test": "cell-free assay", "endpoint": "IC50", "result": "> 30 µM"}
{"SMILES": "CC[C@H](C)[C@H](NC(=O)[C@H](Cc1ccc(O)cc1)NC(=O)[C@@H](NC(=O)[C@H](CCCNC(=N)N)NC(=O)[C@@H](N)CC(=O)O)C(C)C)C(=O)N[C@@H](Cc1cnc[nH]1)C(=O)N1CCC[C@H]1C(=O)N[C@@H](Cc1ccccc1)C(=O)O", "target": "Angiotensin-converting enzyme 2 (ACE2, Homo sapiens, UniProt Q9BYF1)", "test": "enzyme activity, inhibitor, fluorescence", "endpoint": "IC50", "result": "4.9 µM"}
{"SMILES": "O=C(O)[C@@H]1CS[C@H]2CS[C@H](CCS)N21", "target": "sfhI (Serratia fonticola, UniProt Q9RMI1)", "test": "enzyme activity, inhibitor", "endpoint": "IC50", "result": "> 1000 µM"}
{"SMILES": "C#CCN(C)CCCCCCCCOCc1ccc(CN(C)c2c3c(nc4ccccc24)CCCC3)cc1", "target": "MAOA", "test": "enzyme activity, inhibitor, fluorescence", "endpoint": "IC50", "result": "8.29 µM"}
{"SMILES": "CC(=O)N(CC#Cc1cccc(C(N)=O)c1)C[C@H]1C[C@@H](n2ccc3c(Cl)ncnc32)[C@H](O)[C@@H]1O", "target": "ahcY", "test": "enzyme activity, inhibitor", "endpoint": "IC50", "result": "> 333 µM"}
{"SMILES": "Cc1ccc(F)c(CNS(=O)(=O)c2cccc3cccnc23)c1", "target": "Amine oxidase [flavin-containing] B (Maob, Mus musculus, UniProt Q8BW75)", "test": "enzyme activity, inhibitor, fluorescence", "endpoint": "IC50", "result": "1.81 µM"}
